Reference: ChEMBL document CHEMBL3526062, “Role of human UDP-glucuronosyltransferases in the biotransformation of the triazoloacridinone and imidazoacridinone antitumor agents C-1305 and C-1311: highly selective substrates for UGT1A10” (Drug Metab Dispos, 2012)

Experiments:
[1] = Drug metabolism in human intestinal microsomes assessed as ratio of Vmax to Km for glucuronidation per mg of protein after 60 mins by Michaelis-Menten equation in presence of 3 mM UDP-GlcUA; type: ADME, Intestine, Microsome; settings: 1 h
Procedure, shortened: (§1)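 Recombinant UGT membrane protein (5 μg; His-tagged UGT1A levels normalized by anti-His Western blot) or single-donor microsomes (20 μg) incubated with substrate 5–1000 μM and 3 mM UDP-GlcUA in […] pH 7.4, 5 mM MgCl2, 5 mM saccharolactone, 2% DMSO, 60 min, 37°C. Ethanol stop, centrifuged, HPLC-UV. Initial velocities fitted to Michaelis-Menten, Hill or substrate-inhibition models; three determinations.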

[2] = Drug metabolism in human intestinal microsomes assessed as glucuronidation activity at 0.2 mM for 60 mins by ESI-MS analysis in presence of 3 mM UDP-GlcUA; type: ADME, Intestine, Microsome; settings: 1 h, 200 µM
Procedure, shortened: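 Single-donor liver or intestinal microsomes (20 μg total protein) incubated with 0.2 mM substrate and 3 mM UDP-GlcUA for 60 min at 37°C in Tris-HCl pH 7.4, MgCl2, saccharolactone, 2% DMSO. Ethanol stop, centrifuged, HPLC analysis; triplicates.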

[3] = Drug metabolism in human intestinal microsomes assessed as glucuronidation per mg of protein after 60 mins by Michaelis-Menten equation in presence of 3 mM UDP-GlcUA; type: ADME, Intestine, Microsome; settings: 1 h; procedure, shortened: as §1
[4] = system: Liver microsome; experiment: Drug metabolism in human liver microsomes assessed as glucuronidation per mg of protein after 60 mins by Michaelis-Menten equation in presence of 3 mM UDP-GlcUA; type: ADME; settings: 1 h; procedure, shortened: as §1
[5] = Drug metabolism in human intestinal microsomes assessed as glucuronidation after 60 mins by Michaelis-Menten equation in presence of 3 mM UDP-GlcUA; type: ADME, Intestine, Microsome; procedure, shortened: as §1
[6] = target: T1, UDP-glucuronosyltransferase 1A10 (Homo sapiens, UniProt Q9HAW8); experiment: Activity of human recombinant UGT1A10 expressed in baculovirus-infected Sf9 cells assessed as glucuronidation activity per mg of protein at 100 to 200 uM after 60 mins in presence of 3 mM UDP-GlcUA; type: ADME; settings: sf9, 1 h
T1 sequence (Q9HAW8 whole entry): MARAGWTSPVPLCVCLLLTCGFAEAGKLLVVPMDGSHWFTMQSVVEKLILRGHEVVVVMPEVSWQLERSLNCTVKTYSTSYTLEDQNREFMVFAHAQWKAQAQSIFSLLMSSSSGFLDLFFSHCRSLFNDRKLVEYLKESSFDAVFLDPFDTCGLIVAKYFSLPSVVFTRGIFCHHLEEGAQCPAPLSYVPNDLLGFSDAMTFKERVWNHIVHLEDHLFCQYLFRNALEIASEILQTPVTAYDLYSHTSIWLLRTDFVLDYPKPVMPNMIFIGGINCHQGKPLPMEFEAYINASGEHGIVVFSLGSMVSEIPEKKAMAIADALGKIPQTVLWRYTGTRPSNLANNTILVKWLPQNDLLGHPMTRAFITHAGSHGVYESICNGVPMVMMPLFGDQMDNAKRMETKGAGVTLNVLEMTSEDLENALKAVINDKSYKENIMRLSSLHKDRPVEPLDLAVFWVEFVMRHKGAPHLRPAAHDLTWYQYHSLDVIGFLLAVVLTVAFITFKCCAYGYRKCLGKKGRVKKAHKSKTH
Procedure, shortened: (§2)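 Screening: 5 μg recombinant UGT protein (His-tag levels normalized) in Tris-HCl pH 7.4, 5 mM MgCl2, 5 mM saccharolactone, 2% DMSO to permeabilize membranes. Substrate at 100 or 200 μM, added in water. Started with 3 mM UDP-GlcUA, 60 min at 37°C, stopped with ethanol, then centrifuged. Glucuronide quantified by reversed-phase C18 HPLC against the substrate response; triplicates.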

[7] = target: T1, UDP-glucuronosyltransferase 1A10; experiment: Activity of human recombinant UGT1A10 expressed in baculovirus-infected Sf9 cells assessed as metabolite formation at 200 uM after 60 mins by HPLC analysis; type: ADME; settings: sf9, 1 h
Procedure, shortened: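 Protein (5 μg UGT1A10 or microsomal) incubated with 0.2 mM substrate and 3 mM UDP-GlcUA, 60 min. HPLC on C18 at 25°C with a 15–80% methanol gradient in 0.05 M ammonium formate pH 3.4 at 1 ml/min. ESI positive-ion MS and UV/Vis spectra taken from the peaks. Glucuronide confirmed by 60 min further treatment with 1000 U E. coli β-glucuronidase.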

[8] = target: T2, UDP-glucuronosyltransferase 1A7 (Homo sapiens, UniProt Q9HAW7); experiment: Activity of human recombinant UGT1A7 expressed in baculovirus-infected Sf9 cells assessed as glucuronidation activity per mg of protein at 100 to 200 uM after 60 mins in presence of 3 mM UDP-GlcUA; type: ADME; settings: sf9, 1 h; procedure, shortened: as §2
T2 sequence (Q9HAW7 whole entry): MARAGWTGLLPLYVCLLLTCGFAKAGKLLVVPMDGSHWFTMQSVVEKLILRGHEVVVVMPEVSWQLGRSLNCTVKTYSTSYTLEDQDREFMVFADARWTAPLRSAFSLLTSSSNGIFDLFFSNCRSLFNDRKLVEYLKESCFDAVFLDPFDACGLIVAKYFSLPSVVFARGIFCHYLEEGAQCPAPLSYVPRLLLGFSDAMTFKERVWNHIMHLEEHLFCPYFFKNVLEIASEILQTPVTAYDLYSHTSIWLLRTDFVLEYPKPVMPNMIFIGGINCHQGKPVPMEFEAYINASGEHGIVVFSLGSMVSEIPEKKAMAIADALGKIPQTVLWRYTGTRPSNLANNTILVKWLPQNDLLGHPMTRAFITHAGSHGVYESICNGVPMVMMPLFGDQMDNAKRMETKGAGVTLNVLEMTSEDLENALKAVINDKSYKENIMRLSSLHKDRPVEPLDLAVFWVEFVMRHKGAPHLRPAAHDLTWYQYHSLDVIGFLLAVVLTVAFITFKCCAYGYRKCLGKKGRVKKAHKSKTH

[9] = Drug metabolism in human colon microsomes assessed as glucuronidation activity at 0.1 mM for 60 mins in presence of 3 mM UDP-GlcUA; type: ADME, microsome; settings: 1 h, 100 µM
Procedure, shortened: (§3)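 Microsomes from single donors (20 μg protein) incubated with 0.1 mM substrate and 3 mM UDP-GlcUA for 60 min at 37°C in Tris-HCl pH 7.4 buffer with 5 mM MgCl2, 5 mM saccharolactone and 2% DMSO. Glucuronide measured by HPLC; donor data summarized as box-and-whisker plots.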

[10] = Drug metabolism in human duodenum microsomes assessed as glucuronidation activity at 0.1 mM for 60 mins in presence of 3 mM UDP-GlcUA; type: ADME, microsome; settings: 1 h, 100 µM; procedure, shortened: as §3

Row | SMILES | Vmax/Km [1] [µL/min] | Drug metabolism [2] | Vmax [3] [nmol/min/mg] | Vmax [4] [nmol/min/mg] | Km at 1 h [5] [µM] | Drug metabolism [6] [nmol/min/mg] | Drug metabolism [7] | Drug metabolism [8] [nmol/min/mg] | Drug metabolism [9] | Drug metabolism [10]
1 | CN(C)CCCNc1ccc2nnn3c4ccc(O)cc4c(=O)c1c23 | 5.4 | metabolite_detected | 0.413 | 0.386 | 76.9 | > 0.5 | metabolite_detected | 0.2 | metabolite_detected | metabolite_detected
2 | CCN(CC)CCNc1ccc2ncn3c4ccc(O)cc4c(=O)c1c23 [C-1311] | 5.2 | metabolite_detected | 0.823 | 0.156 | 159 | > 0.5 | metabolite_detected | 0.2 | metabolite_detected | metabolite_detected
